Source: ChEMBL document CHEMBL1287798, “3,5-disubstituted pyranone analogues of highly antifungally active furanones: conversion of biological effect from antifungal to cytostatic” (Bioorg Med Chem Lett, 2010)
The source made the active and inactive calls. The rule behind the calls is not given here.

How the values were obtained:
Pichia kudriavzevii [1] = assay: Antifungal activity against Candida krusei E28 by microdilution method; assay type: functional
[2] = test system: Trichophyton mentagrophytes; assay: Antifungal activity against Trichophyton mentagrophytes 445 by microdilution method; assay type: functional
Nannizzia gypsea = assay: Antifungal activity against Microsporum gypseum by microdilution method; assay type: functional
Nakaseomyces glabratus = assay: Antifungal activity against Candida glabrata 20/I by microdilution method; assay type: functional
Candida albicans [3] = assay: Antifungal activity against Candida albicans ATCC 44859 by microdilution method; assay type: functional
Candida tropicalis = assay: Antifungal activity against Candida tropicalis 156 by microdilution method; assay type: functional
Candida parapsilosis = assay: Antifungal activity against Candida parapsilosis ATCC 22019 by microdilution method; assay type: functional; conditions: Lodderomyces parapsilosis
Clavispora lusitaniae = assay: Antifungal activity against Clavispora lusitaniae 2446/I by microdilution method
Pichia kudriavzevii [4] = assay: Antifungal activity against Candida krusei ATCC 6258 by microdilution method; assay type: functional
Lichtheimia corymbifera = assay: Antifungal activity against Absidia corymbifera 272 by microdilution method; assay type: functional
Candida albicans [5] = assay: Antifungal activity against Candida albicans ATCC 90028 by microdilution method; assay type: functional
Trichosporon beigelii = assay: Antifungal activity against Trichosporon beigelii 1188 by microdilution method; assay type: functional
Aspergillus fumigatus = assay: Antifungal activity against Aspergillus fumigatus 231 by microdilution method; assay type: functional
HT-29 = assay: Growth inhibition of human HT-29 cells; assay type: functional, cell-based
L1210 [6] = assay: Growth inhibition of mouse L1210 cells; assay type: functional, cell-based
L1210 [7] = assay: Growth inhibition of mouse L1210 cells at 10 umol/L; assay type: functional, cell-based
Outline: (§1)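 Single-concentration cytostatic screen at 10 µmol L⁻¹ on mouse lymphocytic leukemia L1210 (ATCC CCL 219), human acute lymphoblastic leukemia CCRF-CEM T lymphoblastoid cells (ATCC CCL 119), human promyelocytic leukemia HL-60 (ATCC CCL 240) and human cervix carcinoma HeLa S3 (ATCC CCL 2.2).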

CCRF-CEM = assay: Growth inhibition of human CCRF-CEM cells at 10 umol/L; assay type: functional, cell-based; outline: as §1
HL-60 = assay: Growth inhibition of human HL60 cells at 10 umol/L; assay type: functional, cell-based; outline: as §1
HeLa S3 = assay: Growth inhibition of human HeLaS3 cells at 10 umol/L; assay type: functional, cell-based; outline: as §1

SMILES	MIC (Pichia kudriavzevii [1]) [µM]	MIC [2] [µM]	MIC (Nannizzia gypsea) [µM]	MIC (Nakaseomyces glabratus) [µM]	MIC (Candida albicans [3]) [µM]	MIC (Candida tropicalis) [µM]	MIC (Candida parapsilosis) [µM]	MIC (Clavispora lusitaniae) [µM]	MIC (Pichia kudriavzevii [4]) [µM]	MIC (Lichtheimia corymbifera) [µM]	MIC (Candida albicans [5]) [µM]	MIC (Trichosporon beigelii) [µM]	MIC (Aspergillus fumigatus) [µM]	IC50 (HT-29) [µM]	IC50 (L1210 [6]) [µM]	inhibition (L1210 [7])	inhibition (CCRF-CEM)	inhibition (HL-60)	inhibition (HeLa S3)
CC(=O)OCC1C=C(c2ccccc2)C(=O)OC1 (stereo unspecified)	≥ 62.5	≥ 62.5	≥ 62.5	≥ 62.5	≥ 62.5	≥ 62.5	≥ 62.5	≥ 62.5	≥ 62.5	≥ 62.5	≥ 62.5	≥ 62.5	≥ 62.5	–	–	–	–	–	–
CC(=O)OCC1C=C(c2ccc(Cl)c(Cl)c2)C(=O)OC1 (stereo unspecified)	≥ 62.5	≥ 62.5	≥ 62.5	≥ 62.5	≥ 62.5	≥ 62.5	≥ 62.5	≥ 62.5	≥ 62.5	≥ 62.5	≥ 62.5	≥ 62.5	≥ 62.5	2.45	7.3	–	–	–	–
O=C1OCC(CO)C=C1c1ccc(Cl)c(Cl)c1 (stereo unspecified)	–	–	–	–	–	–	–	–	–	–	–	–	–	–	–	inactive	inactive	inactive	inactive
CC(C)(C)C(=O)OCC1C=C(c2ccc(Cl)c(Cl)c2)C(=O)OC1 (stereo unspecified)	≥ 62.5	≥ 62.5	≥ 62.5	≥ 62.5	≥ 62.5	≥ 62.5	≥ 62.5	≥ 62.5	≥ 62.5	≥ 62.5	≥ 62.5	≥ 62.5	≥ 62.5	–	–	–	–	–	–
CC(C)(C)C(=O)OCC1C=C(c2cccc(Cl)c2)C(=O)OC1 (stereo unspecified)	≥ 62.5	≥ 62.5	≥ 62.5	≥ 62.5	≥ 62.5	≥ 62.5	≥ 62.5	≥ 62.5	≥ 62.5	≥ 62.5	≥ 62.5	≥ 62.5	≥ 62.5	–	–	–	–	–	–
O=C1OCC(COC(=O)c2ccccc2)C=C1c1ccccc1 (stereo unspecified)	≥ 62.5	≥ 62.5	≥ 62.5	≥ 62.5	≥ 62.5	≥ 62.5	≥ 62.5	≥ 62.5	≥ 62.5	≥ 62.5	≥ 62.5	≥ 62.5	≥ 62.5	–	–	–	–	–	–
CC(=O)OCC1C=C(c2cccc(Cl)c2)C(=O)OC1 (stereo unspecified)	≥ 62.5	≥ 62.5	≥ 62.5	≥ 62.5	≥ 62.5	≥ 62.5	≥ 62.5	≥ 62.5	≥ 62.5	≥ 62.5	≥ 62.5	≥ 62.5	≥ 62.5	–	–	–	–	–	–
CC(C)(C)C(=O)OCC1C=C(c2ccc(Cl)cc2)C(=O)OC1 (stereo unspecified)	≥ 62.5	≥ 62.5	≥ 62.5	≥ 62.5	≥ 62.5	≥ 62.5	≥ 62.5	≥ 62.5	≥ 62.5	≥ 62.5	≥ 62.5	≥ 62.5	≥ 62.5	–	–	–	–	–	–
COc1ccc(C2=CC(COC(=O)C(C)(C)C)COC2=O)cc1 (stereo unspecified)	≥ 62.5	≥ 62.5	≥ 62.5	≥ 62.5	≥ 62.5	≥ 62.5	≥ 62.5	≥ 62.5	≥ 62.5	≥ 62.5	≥ 62.5	≥ 62.5	≥ 62.5	–	–	–	–	–	–

Continued, in another order:

MIC (Pichia kudriavzevii [1]) [µM]	MIC [2] [µM]	MIC (Nannizzia gypsea) [µM]	MIC (Nakaseomyces glabratus) [µM]	MIC (Candida albicans [3]) [µM]	MIC (Candida tropicalis) [µM]	MIC (Candida parapsilosis) [µM]	MIC (Clavispora lusitaniae) [µM]	MIC (Pichia kudriavzevii [4]) [µM]	MIC (Lichtheimia corymbifera) [µM]	MIC (Candida albicans [5]) [µM]	MIC (Trichosporon beigelii) [µM]	MIC (Aspergillus fumigatus) [µM]	IC50 (HT-29) [µM]	IC50 (L1210 [6]) [µM]	SMILES	inhibition (L1210 [7])	inhibition (CCRF-CEM)	inhibition (HL-60)	inhibition (HeLa S3)
≥ 62.5	≥ 62.5	≥ 62.5	≥ 62.5	≥ 62.5	≥ 62.5	≥ 62.5	≥ 62.5	≥ 62.5	≥ 62.5	≥ 62.5	≥ 62.5	≥ 62.5	–	–	CC(=O)OCC1C=C(c2ccc(Cl)cc2)C(=O)OC1 (stereo unspecified)	–	–	–	–
≥ 62.5	≥ 62.5	≥ 62.5	≥ 62.5	≥ 62.5	≥ 62.5	≥ 62.5	≥ 62.5	≥ 62.5	≥ 62.5	≥ 62.5	≥ 62.5	≥ 62.5	–	–	CC(C)(C)C(=O)OCC1C=C(c2ccc(Br)cc2)C(=O)OC1 (stereo unspecified)	–	–	–	–
≥ 62.5	≥ 62.5	≥ 62.5	≥ 62.5	≥ 62.5	≥ 62.5	≥ 62.5	≥ 62.5	≥ 62.5	≥ 62.5	≥ 62.5	≥ 62.5	≥ 62.5	–	–	O=C1OCC(COC(=O)c2ccccc2)C=C1c1cccc(Cl)c1 (stereo unspecified)	–	–	–	–
≥ 62.5	≥ 62.5	≥ 62.5	≥ 62.5	≥ 62.5	≥ 62.5	≥ 62.5	≥ 62.5	≥ 62.5	≥ 62.5	≥ 62.5	≥ 62.5	≥ 62.5	–	5.9	O=C1OCC(COC(=O)c2ccccc2)C=C1c1ccc(Cl)c(Cl)c1 (stereo unspecified)	–	–	–	–
≥ 62.5	≥ 62.5	≥ 62.5	≥ 62.5	≥ 62.5	≥ 62.5	≥ 62.5	≥ 62.5	≥ 62.5	≥ 62.5	≥ 62.5	≥ 62.5	≥ 62.5	2.93	–	O=C1OCC(COC(=O)c2ccccc2)C=C1c1ccc(Cl)cc1 (stereo unspecified)	inactive	–	inactive	–
≥ 62.5	≥ 62.5	≥ 62.5	≥ 62.5	≥ 62.5	≥ 62.5	≥ 62.5	≥ 62.5	≥ 62.5	≥ 62.5	≥ 62.5	≥ 62.5	≥ 62.5	–	–	CC(C)(C)C(=O)OCC1C=C(c2ccccc2)C(=O)OC1 (stereo unspecified)	–	–	–	–
≥ 62.5	≥ 62.5	≥ 62.5	≥ 62.5	≥ 62.5	≥ 62.5	≥ 62.5	≥ 62.5	≥ 62.5	≥ 62.5	≥ 62.5	≥ 62.5	≥ 62.5	–	–	COc1ccc(C2=CC(COC(C)=O)COC2=O)cc1 (stereo unspecified)	–	–	–	–
≥ 62.5	≥ 62.5	≥ 62.5	≥ 62.5	≥ 62.5	≥ 62.5	≥ 62.5	≥ 62.5	≥ 62.5	≥ 62.5	≥ 62.5	≥ 62.5	≥ 62.5	–	–	COc1ccc(C2=CC(COC(=O)c3ccccc3)COC2=O)cc1 (stereo unspecified)	–	–	–	–
≥ 62.5	≥ 62.5	≥ 62.5	≥ 62.5	≥ 62.5	≥ 62.5	≥ 62.5	≥ 62.5	≥ 62.5	≥ 62.5	≥ 62.5	≥ 62.5	≥ 62.5	–	–	CC(=O)OCC1C=C(c2ccc(Br)cc2)C(=O)OC1 (stereo unspecified)	–	–	–	–
